We go through 28 compounds from ChEMBL document CHEMBL3769320, “Cell Penetrant Inhibitors of the KDM4 and KDM5 Families of Histone Lysine Demethylases. 2. Pyrido[3,4-d]pyrimidin-4(3H)-one Derivatives” (J Med Chem, 2016).

Series [1] addresses T1, Lysine-specific demethylase 4E (Homo sapiens, UniProt B2RXH2).
T1 sequence (B2RXH2 whole entry): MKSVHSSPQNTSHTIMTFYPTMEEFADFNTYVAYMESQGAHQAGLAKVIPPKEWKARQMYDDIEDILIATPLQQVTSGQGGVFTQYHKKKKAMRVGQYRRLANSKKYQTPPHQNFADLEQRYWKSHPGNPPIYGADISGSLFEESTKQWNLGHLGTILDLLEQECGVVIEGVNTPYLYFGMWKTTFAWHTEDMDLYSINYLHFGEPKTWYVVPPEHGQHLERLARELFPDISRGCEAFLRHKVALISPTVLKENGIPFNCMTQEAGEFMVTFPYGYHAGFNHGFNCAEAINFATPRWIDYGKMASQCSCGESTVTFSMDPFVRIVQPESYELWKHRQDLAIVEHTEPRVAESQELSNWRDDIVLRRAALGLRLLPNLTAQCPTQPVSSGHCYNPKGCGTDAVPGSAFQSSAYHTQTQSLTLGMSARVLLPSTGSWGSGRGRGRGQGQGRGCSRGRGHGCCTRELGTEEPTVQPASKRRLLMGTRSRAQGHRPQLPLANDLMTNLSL
The series is described as follows: Inhibition of KDM4E (unknown origin) by RFMS assay.

Series [2] deals with T2, Lysine-specific demethylase 4C (Homo sapiens, UniProt Q9H3R0).
T2 sequence (Q9H3R0 whole entry): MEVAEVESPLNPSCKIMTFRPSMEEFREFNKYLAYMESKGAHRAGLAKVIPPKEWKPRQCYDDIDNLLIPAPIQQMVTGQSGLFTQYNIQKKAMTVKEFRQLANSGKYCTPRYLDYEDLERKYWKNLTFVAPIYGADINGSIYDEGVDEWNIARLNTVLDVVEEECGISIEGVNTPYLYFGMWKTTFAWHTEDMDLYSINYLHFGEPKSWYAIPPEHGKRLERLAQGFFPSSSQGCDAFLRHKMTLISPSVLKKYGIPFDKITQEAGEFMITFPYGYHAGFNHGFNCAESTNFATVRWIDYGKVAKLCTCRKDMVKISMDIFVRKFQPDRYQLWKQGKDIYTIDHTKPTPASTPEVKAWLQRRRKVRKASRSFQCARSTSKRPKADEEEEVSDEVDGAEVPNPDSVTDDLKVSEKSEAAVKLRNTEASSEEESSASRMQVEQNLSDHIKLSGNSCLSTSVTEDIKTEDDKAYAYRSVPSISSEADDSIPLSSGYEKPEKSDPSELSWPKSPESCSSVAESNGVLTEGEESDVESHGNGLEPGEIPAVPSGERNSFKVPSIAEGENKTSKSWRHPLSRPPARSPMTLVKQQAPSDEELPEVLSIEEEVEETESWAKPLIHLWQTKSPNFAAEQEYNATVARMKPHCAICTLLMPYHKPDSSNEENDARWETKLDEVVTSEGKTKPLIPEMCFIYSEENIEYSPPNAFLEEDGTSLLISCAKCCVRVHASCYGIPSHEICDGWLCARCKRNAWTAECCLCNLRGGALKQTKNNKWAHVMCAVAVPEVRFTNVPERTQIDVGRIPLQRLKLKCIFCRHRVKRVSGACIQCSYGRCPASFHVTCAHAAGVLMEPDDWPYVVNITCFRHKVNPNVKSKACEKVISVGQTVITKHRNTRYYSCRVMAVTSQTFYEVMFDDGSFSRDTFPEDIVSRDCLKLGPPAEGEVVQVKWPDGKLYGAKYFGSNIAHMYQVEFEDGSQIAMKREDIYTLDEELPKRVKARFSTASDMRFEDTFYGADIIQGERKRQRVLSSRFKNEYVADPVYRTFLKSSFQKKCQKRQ
The series is described as follows: Inhibition of N-terminal his-tagged human KDM4C expressed in Escherichia coli BL21(DE3) using trimethylated peptide substrate by RFMS assay.

Series [3] concerns the target T3, Lysine-specific demethylase 4A (Homo sapiens, UniProt O75164).
T3 sequence (O75164 whole entry): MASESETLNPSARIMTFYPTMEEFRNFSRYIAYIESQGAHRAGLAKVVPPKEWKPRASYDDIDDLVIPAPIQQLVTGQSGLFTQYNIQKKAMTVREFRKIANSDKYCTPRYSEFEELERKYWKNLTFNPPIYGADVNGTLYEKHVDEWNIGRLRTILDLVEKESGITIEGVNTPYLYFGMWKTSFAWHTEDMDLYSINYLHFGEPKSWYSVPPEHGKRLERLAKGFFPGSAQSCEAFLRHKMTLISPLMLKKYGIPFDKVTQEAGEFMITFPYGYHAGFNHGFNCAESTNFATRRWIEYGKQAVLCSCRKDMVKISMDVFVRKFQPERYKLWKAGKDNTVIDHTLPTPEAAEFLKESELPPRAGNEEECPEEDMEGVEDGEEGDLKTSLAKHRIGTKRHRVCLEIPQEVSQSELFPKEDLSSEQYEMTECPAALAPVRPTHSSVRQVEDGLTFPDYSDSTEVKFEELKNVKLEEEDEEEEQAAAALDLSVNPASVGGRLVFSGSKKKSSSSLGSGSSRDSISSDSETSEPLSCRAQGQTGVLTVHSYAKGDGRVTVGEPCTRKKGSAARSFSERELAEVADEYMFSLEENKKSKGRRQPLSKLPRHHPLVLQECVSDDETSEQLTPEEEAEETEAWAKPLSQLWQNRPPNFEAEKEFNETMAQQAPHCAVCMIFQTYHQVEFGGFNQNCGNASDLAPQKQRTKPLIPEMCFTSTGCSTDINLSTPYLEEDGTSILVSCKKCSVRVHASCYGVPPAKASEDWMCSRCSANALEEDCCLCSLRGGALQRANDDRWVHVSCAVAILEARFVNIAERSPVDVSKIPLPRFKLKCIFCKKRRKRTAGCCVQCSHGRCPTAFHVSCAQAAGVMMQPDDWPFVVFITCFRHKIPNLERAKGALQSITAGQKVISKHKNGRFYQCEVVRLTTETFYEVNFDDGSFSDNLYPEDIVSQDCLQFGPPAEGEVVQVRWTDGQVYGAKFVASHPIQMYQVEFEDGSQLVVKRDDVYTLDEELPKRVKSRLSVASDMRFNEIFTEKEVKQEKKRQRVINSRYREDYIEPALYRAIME
The series is described as follows: Inhibition of KDM4A (unknown origin) by RFMS assay.

The target in series [4] is T4, Lysine-specific demethylase 4D (Homo sapiens, UniProt Q6B0I6).
T4 sequence (Q6B0I6 whole entry): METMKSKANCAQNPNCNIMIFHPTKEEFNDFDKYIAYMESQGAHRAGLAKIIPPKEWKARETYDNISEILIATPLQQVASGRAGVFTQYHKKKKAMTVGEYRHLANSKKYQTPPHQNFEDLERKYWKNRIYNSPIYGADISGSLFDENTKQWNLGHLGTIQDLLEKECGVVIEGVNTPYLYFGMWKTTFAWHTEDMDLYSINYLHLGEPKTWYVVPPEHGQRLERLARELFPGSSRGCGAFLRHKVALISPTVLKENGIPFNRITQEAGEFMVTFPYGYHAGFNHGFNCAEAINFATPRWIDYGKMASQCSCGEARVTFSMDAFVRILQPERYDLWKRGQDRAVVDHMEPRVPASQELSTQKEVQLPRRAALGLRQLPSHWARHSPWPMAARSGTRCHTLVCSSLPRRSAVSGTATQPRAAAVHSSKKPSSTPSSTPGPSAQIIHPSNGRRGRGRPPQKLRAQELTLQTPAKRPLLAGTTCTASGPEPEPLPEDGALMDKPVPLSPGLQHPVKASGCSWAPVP
Briefly: Inhibition of KDM4D (unknown origin) by RFMS assay.

The target of series [5] is T5, Lysine-specific demethylase 5C (Homo sapiens, UniProt P41229). The series is described as follows: Inhibition of KDM5C catalytic domain (1 -764 aa) (unknown origin) expressed in Sf9 cells using H3K4Me3 peptide as substrate by RFMS assay.
T5 sequence (P41229 whole entry, the tested form may be a part): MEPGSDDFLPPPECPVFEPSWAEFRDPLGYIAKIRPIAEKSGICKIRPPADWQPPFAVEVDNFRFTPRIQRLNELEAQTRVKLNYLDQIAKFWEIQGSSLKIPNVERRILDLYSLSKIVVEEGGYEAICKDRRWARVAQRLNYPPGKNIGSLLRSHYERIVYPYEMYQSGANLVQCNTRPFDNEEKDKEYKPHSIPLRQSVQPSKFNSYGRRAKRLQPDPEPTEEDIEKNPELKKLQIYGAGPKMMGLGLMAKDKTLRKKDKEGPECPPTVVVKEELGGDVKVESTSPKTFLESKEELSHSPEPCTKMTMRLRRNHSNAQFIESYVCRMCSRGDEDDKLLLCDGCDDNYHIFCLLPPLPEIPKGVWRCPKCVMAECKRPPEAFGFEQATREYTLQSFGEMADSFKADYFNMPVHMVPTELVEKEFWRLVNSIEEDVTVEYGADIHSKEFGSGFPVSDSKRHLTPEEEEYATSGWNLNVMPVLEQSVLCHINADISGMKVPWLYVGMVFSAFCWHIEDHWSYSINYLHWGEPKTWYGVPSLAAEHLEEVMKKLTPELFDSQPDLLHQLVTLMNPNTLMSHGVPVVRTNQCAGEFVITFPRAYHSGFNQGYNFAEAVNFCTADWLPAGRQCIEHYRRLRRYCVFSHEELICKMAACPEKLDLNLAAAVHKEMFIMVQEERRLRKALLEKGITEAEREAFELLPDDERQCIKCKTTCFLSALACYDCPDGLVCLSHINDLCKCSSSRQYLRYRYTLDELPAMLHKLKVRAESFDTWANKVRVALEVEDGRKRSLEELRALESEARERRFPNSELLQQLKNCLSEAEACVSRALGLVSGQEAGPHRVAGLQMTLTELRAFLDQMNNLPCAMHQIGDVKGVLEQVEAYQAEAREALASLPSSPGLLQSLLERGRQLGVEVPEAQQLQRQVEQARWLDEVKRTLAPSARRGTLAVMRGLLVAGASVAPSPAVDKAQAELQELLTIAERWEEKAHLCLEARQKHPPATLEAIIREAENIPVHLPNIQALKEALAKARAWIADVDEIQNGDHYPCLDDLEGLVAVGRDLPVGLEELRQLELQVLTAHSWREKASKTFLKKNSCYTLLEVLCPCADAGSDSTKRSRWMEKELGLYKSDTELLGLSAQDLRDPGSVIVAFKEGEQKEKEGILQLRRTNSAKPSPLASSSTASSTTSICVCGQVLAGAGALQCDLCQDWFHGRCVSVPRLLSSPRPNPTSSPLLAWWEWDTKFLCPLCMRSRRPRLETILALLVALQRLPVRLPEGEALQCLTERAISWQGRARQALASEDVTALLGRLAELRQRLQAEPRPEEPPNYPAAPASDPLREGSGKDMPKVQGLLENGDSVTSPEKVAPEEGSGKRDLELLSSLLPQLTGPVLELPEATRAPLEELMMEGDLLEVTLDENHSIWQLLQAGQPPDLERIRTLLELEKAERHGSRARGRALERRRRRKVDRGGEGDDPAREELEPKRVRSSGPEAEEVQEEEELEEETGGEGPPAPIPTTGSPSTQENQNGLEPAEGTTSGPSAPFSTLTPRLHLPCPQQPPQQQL
Series [6] concerns the target T5, Lysine-specific demethylase 5C. The series is described as follows: Inhibition of human KDM5C transfected in U2OS cells assessed as inhibition of […] demethylation for 24 hrs. In kind it is cell-based. To be noted: read-out: pIC50 (converted). A digest of the protocol: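 High-content cell imaging assay in U2OS cells overexpressing KDM5C, the same cell type as the KDM4C cellular mechanistic assay. Cellular potency reported as pIC50.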

A further series can be described thus: physchem. To be noted: buffer, pH 7.4.
Series [7] has as its target T2, Lysine-specific demethylase 4C. The series is described as follows: Inhibition of N-terminal HALO-tagged full-length human KDM4C transfected in U2OS cells assessed as inhibition of H3K9Me3 demethylation for 24 hrs.
For series [8] the target is unchanged. The series is described as follows: Inhibition of N-terminal his-tagged full-length human KDM4C transfected in U2OS cells assessed as inhibition of H3K9Me3 demethylation for 24 hrs. In kind it is cell-based.
In series [9] the target is Lysine-specific demethylase 6B (Homo sapiens, UniProt O15054). Briefly: Inhibition of KDM6B (unknown origin) by RFMS assay.
Sequence of Lysine-specific demethylase 6B (O15054 whole entry): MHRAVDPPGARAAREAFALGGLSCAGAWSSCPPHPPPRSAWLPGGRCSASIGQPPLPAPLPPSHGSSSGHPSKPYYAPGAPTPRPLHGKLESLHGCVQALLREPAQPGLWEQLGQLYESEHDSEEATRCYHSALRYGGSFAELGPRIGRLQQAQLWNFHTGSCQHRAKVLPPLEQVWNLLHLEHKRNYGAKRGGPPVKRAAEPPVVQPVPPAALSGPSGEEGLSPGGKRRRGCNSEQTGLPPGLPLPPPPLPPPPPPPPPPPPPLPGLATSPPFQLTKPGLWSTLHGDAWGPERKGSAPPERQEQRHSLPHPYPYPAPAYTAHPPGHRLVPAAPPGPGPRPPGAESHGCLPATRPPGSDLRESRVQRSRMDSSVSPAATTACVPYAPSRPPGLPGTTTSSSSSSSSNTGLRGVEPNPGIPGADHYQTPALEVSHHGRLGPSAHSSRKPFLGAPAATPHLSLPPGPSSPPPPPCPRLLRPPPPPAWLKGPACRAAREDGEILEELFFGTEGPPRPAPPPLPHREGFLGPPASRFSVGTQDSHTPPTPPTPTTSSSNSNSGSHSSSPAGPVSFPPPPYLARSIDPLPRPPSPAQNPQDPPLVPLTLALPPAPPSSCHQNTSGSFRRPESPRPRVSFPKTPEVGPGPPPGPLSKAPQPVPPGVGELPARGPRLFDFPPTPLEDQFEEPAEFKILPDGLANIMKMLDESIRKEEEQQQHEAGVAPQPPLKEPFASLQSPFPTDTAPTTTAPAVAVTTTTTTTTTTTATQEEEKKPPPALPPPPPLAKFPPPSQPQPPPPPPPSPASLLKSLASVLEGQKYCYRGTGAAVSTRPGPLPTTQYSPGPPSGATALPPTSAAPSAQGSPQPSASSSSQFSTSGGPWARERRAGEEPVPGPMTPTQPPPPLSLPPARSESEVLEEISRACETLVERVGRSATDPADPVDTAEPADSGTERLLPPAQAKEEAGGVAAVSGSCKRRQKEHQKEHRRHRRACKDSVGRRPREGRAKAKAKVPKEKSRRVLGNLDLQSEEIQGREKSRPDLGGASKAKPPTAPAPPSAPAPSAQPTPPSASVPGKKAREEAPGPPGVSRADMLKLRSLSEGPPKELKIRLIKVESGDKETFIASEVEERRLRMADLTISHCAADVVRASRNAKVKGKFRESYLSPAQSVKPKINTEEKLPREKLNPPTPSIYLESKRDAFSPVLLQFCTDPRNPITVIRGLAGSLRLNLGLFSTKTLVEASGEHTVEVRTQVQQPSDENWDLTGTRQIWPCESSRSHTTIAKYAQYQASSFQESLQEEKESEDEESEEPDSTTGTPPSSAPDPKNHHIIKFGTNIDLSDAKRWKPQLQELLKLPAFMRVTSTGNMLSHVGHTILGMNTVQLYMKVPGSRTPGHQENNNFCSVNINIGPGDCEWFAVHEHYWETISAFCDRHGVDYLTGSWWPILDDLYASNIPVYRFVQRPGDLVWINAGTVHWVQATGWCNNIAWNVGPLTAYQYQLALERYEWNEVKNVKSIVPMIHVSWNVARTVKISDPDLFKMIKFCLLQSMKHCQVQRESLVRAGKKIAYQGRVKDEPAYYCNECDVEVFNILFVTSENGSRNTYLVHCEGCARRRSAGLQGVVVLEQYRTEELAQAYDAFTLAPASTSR
A further series has as its target Prolyl hydroxylase EGLN3 (Homo sapiens, UniProt Q9H6Z9). The series is described as follows: Inhibition of full-length EGLN3 (unknown origin) expressed in Escherichia coli BL21(DE3) cells by HTRF assay.

Sequence of Prolyl hydroxylase EGLN3 (Q9H6Z9 whole entry): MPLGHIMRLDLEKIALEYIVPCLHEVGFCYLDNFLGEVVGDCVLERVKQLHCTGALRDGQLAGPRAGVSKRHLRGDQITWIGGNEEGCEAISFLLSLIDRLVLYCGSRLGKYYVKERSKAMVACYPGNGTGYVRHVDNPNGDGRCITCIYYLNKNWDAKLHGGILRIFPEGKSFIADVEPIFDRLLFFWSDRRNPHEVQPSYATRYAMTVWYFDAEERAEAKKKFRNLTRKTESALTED

`Nc1cnccc1C(=O)O` showed an IC50 in series [1] of 1.26 µM.
Consider `O=c1[nH]c(-c2ccccc2)nc2cnccc12`, for which the IC50 in series [2] is 20 µM.
Turning to `CC(C)c1ccc(Oc2nc3cnccc3c(=O)[nH]2)cn1`, the IC50 in series [3] was 1.58 µM; in series [2] it was 1 µM; in series [4], 0.631 µM; in [1] it was 0.398 µM; in series [5], 0.126 µM; in series [6] it was 50.1 µM. In series [7], the IC50 worked out at 2 µM. Also, the logD in “physchem” is 1.5.
`O=c1[nH]ncc2cnccc12` had an IC50 in series [2] above 100 µM.
In the case of `O=c1[nH]c(Oc2cnn(-c3ccccc3)c2)nc2cnccc12`, the IC50 in series [2] was 0.398 µM; in [8], 3.98 µM. This compound came in with a logD in “physchem” of 1.9.
As to `O=c1[nH]ccc2cnccc12`, the IC50 in [2] was above 100 µM.
As for `Cn1cc(Oc2nc3cnccc3c(=O)[nH]2)cn1`, the IC50 in series [2] was 0.398 µM; in series [8], 7.94 µM. In “physchem”, the logD was -0.3.
As to `COc1cccc(Cn2cc(Oc3nc4cnccc4c(=O)[nH]3)cn2)c1`, the IC50 was 0.631 µM in [2] and 6.31 µM in series [8]. Moreover, in “physchem”, the logD amounted to 2.
The matching figures for `O=c1[nH]c(Oc2cnn(C3CCCCC3)c2)nc2cnccc12`: 0.398 µM, 3.98 µM and 2.2.
Take `O=c1[nH]c(-c2cncc(F)c2)nc2cnccc12`: the IC50 in [2] was 2 µM.
Turning to `CC(C)n1cc(Oc2nc3cnccc3c(=O)[nH]2)cn1`, the IC50 in series [2] is 0.501 µM; in [8] it was 5.01 µM. The logD in the series “physchem” amounted to 0.7.
For `O=c1[nH]c(Oc2cnn(C3CCCCCC3)c2)nc2cnccc12`, the IC50 is 0.501 µM in series [2] and 2.51 µM in series [8]. The logD in “physchem” turned out to be 2.9.
Consider `O=c1ncn(Cc2ccccc2)c2cnccc12`, for which the IC50 in [2] was 25.1 µM.
With `O=c1[nH]c(OCc2ccccc2)nc2cnccc12`, the IC50 in [2] was 2 µM; in series [8], above 100 µM. Moreover, the logD in the series “physchem” stood at 2.8.
`O=c1[nH]c(Oc2cnn(Cc3cccnc3)c2)nc2cnccc12`: the IC50 is 0.631 µM in [2] and 12.6 µM in [8]. The same compound had a logD in the series “physchem” of 0.3.
Take `O=c1[nH]c(Oc2ccc(Cl)cc2)nc2cnccc12`: the IC50 in series [2] is 0.501 µM; in [8], 10 µM.
Regarding `Cc1nn(C)cc1Oc1nc2cnccc2c(=O)[nH]1`, the IC50 in [2] is 2.51 µM; in series [8] it was above 100 µM. For the same compound, the logD in the series “physchem” came out at 0.
The matching figures for `O=c1[nH]c(OC2CCCCC2)nc2cnccc12`: 3.16 µM, 25.1 µM and 3.7.
In series [2], `O=c1[nH]c(-c2cccnc2)nc2cnccc12` showed an IC50 of 7.94 µM.
For the compound `Cc1c(Oc2nc3cnccc3c(=O)[nH]2)cnn1C`, in series [2], the IC50 was 2 µM. The compound also showed a logD in the series “physchem” of -0.2.
For `O=c1[nH]c(OCC2CCCCC2)nc2cnccc12`, the IC50 in [2] is 3.16 µM; in series [8] it was above 100 µM. The compound further had a logD in the series “physchem” of 4.5.
As for `O=c1[nH]c(Oc2cccc(O)c2)nc2cnccc12`, the IC50 in series [2] was 0.2 µM; in series [8], 10 µM. This compound had a logD in “physchem” of 0.3.
Take `O=c1[nH]c(Oc2cnn(Cc3ccccc3)c2)nc2ncccc12`: the IC50 (in [3]; in series [2]; in series [4]; in [1]; in series [9]; against Prolyl hydroxylase EGLN3) was above 100 µM throughout. Also, the IC50 in series [8] is above 100 µM; in series [5], 31.6 µM; in series [6], above 100 µM.
In the case of `O=c1[nH]c(Oc2cn[nH]c2)nc2cnccc12`, the IC50 is 0.398 µM in [2] and 7.94 µM in [8]. The logD in “physchem” was -0.6.
Regarding `O=c1[nH]c(Oc2cccnc2)nc2cnccc12`, the IC50 in series [2] is 0.501 µM; in series [8], 12.6 µM. The compound also had a logD in “physchem” of -0.2.
Take `O=c1ncn(CCCc2ccccc2)c2cnccc12`: the IC50 in series [2] is at least 100 µM.
Take `O=c1[nH]c(Oc2ccccc2)nc2cnccc12`: the IC50 in series [2] is 0.631 µM; in series [8], 12.6 µM. The compound further had a logD in “physchem” of 1.2.
As to `O=c1[nH][nH]c2cnccc12`, in [2], the IC50 was above 100 µM.
